# Bioassay records: PubChem BioAssay, several laboratories
# Yeast life ext: extends the lifespan of yeast; S. cerevisiae growth with nicotinamide, OD615; deaD strain in restrictive glucose medium; actives 0.68% (n = 130,000); inhibition of the nicotinamide effect, % at 10 µM;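 active = inhibition above a set limit, placed 3 SD over the median of all compounds, cut at about 26% in these data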;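 also: 0% = nicotinamide-treated wells and 100% = cells grown without nicotinamide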
#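 Buffer or medium: CSMM-D glucose medium, restrictive; test system: modified budding yeast, DeaD strain; compound: single dose 10 µM compound, 0.25% DMSO; schedule: culture preincubation 4 h, compound exposure 48 h, both 30 °C; detection: optical density (absorbance) at 615 nm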
# BB579 growth dn: chemicals that inhibit yeast BB579 growth in restrictive medium (lifespan-shortening candidates); S. cerevisiae BB579 growth, OD615, 48 h; actives 0.51% (n = 140,000); inhibition, % at 10 µM; AID 804;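 active = inhibition above a set limit, 3 SD over the mean compound inhibition, cut at about 44% in these data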
#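 Test system: DeaD yeast strain BB579 / Buffer or medium: restrictive glucose-based CSMM-D medium / Doses: single 10 µM dose / Schedule: 4 h cell preincubation, 48 h compound exposure, 30 °C humidified / Technique: culture absorbance at 615 nm / Controls: amphotericin B positive control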
# Phagocytosis inh: blocks phagocytosis by macrophages | J774A.1 macrophage IgG-bead phagocytosis, imaging | inhibition, % at 5 µM | actives 0.07% (n = 110,000) | AID 1029;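 active = inhibition above the mean of the plate negative controls plus 5 SD, cut at about 13% in these data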;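 also: phagocytic index as fraction of beads internalized from green versus red external bead signal; plate controls were DMSO negative control for no effect and cytochalasin-D positive control for full effect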
# RAM network inh: yeast RAM network inhibition; AID 868; S. cerevisiae dse1pr::URA3 reporter, 5-FOA growth OD615, 2 d; analog-sensitive cbk1-as2 kinase mutant strain; inhibition, % at 50 µM; actives 1.8% (n = 190,000);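 active = inhibition above a set limit, 3 SD over mean compound inhibition, cut at about 8.4% in these data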;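 also: 0% = DMSO-only wells with no growth and 100% = 10 µM 1-NA-PP1 full growth; inhibition rescues growth on 5-FOA so higher OD means more RAM inhibition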
# The depositor's hits bear a star; x = not tested or not shown; [ ] = remark or other dose. Only some compounds are listed: those with a hit (about 2.7% of all), similar ones and a draw of the others.
SMILES,Yeast life ext,BB579 growth dn,Phagocytosis inh,RAM network inh
CCOc1ccccc1NC(=O)NC(C)c1ccncc1 (configuration not stated),x,x,x,-1
CCc1nc(SCC(=O)c2cccs2)c2oc3ccccc3c2n1,-13,-41,x,2
COc1ccc(C(=O)N2CCC(c3ccccc3)CC2)c(OC)c1OC,x,x,x,4
C=CCn1c(C)cc(C(=O)COc2ncnc3sccc23)c1C,44*,-21,0,2
COc1cc2ccccc2cc1C(=O)NC(=S)Nc1cccc(C(=O)O)c1,x,x,x,8.9*
COc1ccc(NS(=O)(=O)c2cc(NC(=O)/C=C/c3ccccc3OC)ccc2N2CCCCC2)cc1,9,-63,x,11*
O=C(COC(=O)c1cccc(S(=O)(=O)NCc2ccccc2)c1)c1ccc2c(c1)OCCO2,0,-41,-9,7
Cc1ccc(-c2csc3nnc(SCC(=O)NCc4ccc5c(c4)OCO5)n23)cc1,-17,-65,x,1
Cc1ccc(CSc2ncnc3c2cnn3-c2ccccc2)cc1,2,-28,-9,7
OCCCNc1nc(-c2ccc(Cl)cc2)nnc1-c1ccc(Br)cc1,-2,-36,-3,1
CC(C)n1c2ccccc2c2cc([N+](=O)[O-])ccc21,-1,-11,-4,5
O=C(N1CCCC1)N1CCN(c2ncnc3c(-c4ccc(Cl)cc4)nsc23)CC1,x,x,0,x
O=P(c1ccccc1)(c1ccccc1)c1nc(-c2ccc(Cl)cc2)oc1N1CCOCC1,x,x,x,0
O=[N+]([O-])c1cc(Cc2ccccc2)cc(C=Nc2ccc(N3CCOCC3)cc2)c1O,-10,100*,-2,0
COc1cc(/C=C/C(=O)O)cc(S(=O)(=O)N(CC(C)C)CC(C)C)c1OC,x,x,x,5
COc1ccccc1OCC(=O)NNC(=O)c1cccs1,33*,-39,-3,2
O=C(Nc1nc(-c2ccccn2)cs1)c1ncc(Cl)c(Cl)c1Cl,-20,59*,1,2
CC(OC(=O)Cc1ccc(Cl)cc1)C(=O)NCCC1=CCCCC1 (configuration not stated),5,-1,x,9.0*
Cc1c(C(=O)O)sc2nc(C)n(C)c(=O)c12,0,-68,x,-1
COc1ccc(-c2nc3ccccc3c(=O)n2N)cc1,-22,-4,-2,1
c1ccc(-c2nc(NCc3ccco3)c3oc4ccccc4c3n2)cc1,-8,-51,x,11*
CC(=O)Nc1ccc2nc(NC(=O)COc3ccccc3Cl)sc2c1,x,x,x,9.9*
OC[C@@H](O)C1OC2NC(=S)OC2C1O (some centres not stated),x,x,x,2
CCC(C)Oc1nc2ccccc2nc1NS(=O)(=O)c1ccccc1 (configuration not stated),26*,-39,1,3
Cc1cccc(NC(=O)CN(c2ccc(C(C)C)cc2)S(=O)(=O)c2c(C)nn(C)c2C)n1,-3,-24,-1,0
SMILES,Yeast life ext,BB579 growth dn,Phagocytosis inh,RAM network inh
NS(=O)(=O)c1ccc(NC(=S)Nc2ccn(Cc3cccc4ccccc34)n2)cc1,x,x,x,9.3*
COCCCNC(=O)c1c(N)n(/N=C/c2cccnc2)c2nc3ccccc3nc12,-19,-36,-4,11*
CCN(CC)S(=O)(=O)c1cc(Cl)ccc1OC,x,x,x,1
CCc1ccc(OCC(=O)O/N=C(\N)Cc2ccc([N+](=O)[O-])cc2)cc1,11,-44,-4,7
O=C(Nc1ccc(F)cc1F)c1ccc(COc2c(F)c(F)cc(F)c2F)o1,-13,-38,-1,8.6*
c1ccc(-c2cccc(-c3ccccn3)n2)nc1,-29,99*,-4,-1
O=C(C1CC1c1ccccc1)N1CCN(c2cccc(Cl)c2)CC1 (configuration not stated),-9,-80,5,9.5*
Cc1cc(C)c(OCC(=O)NCC2CCCO2)c(C)c1 (configuration not stated),x,x,x,0
COc1ccc(C(=O)/C=C/c2ccc(OC3CSC3)cc2)cc1OC,-7,-19,-2,8.6*
O=CN(/C=C1\Sc2ccccc2C1=O)Cc1ccccc1,48*,-26,-1,0
N#CC1=C(N)NC(SCc2ccccc2)=C(C#N)C12CCCC2,1,-44,-1,4
Cc1ccc2nc(Nc3ccccc3)c(/C=N/O)c(=O)n2c1,27*,-23,x,1
CCOC(=O)c1c(C)oc2c1cc(O)c1ccccc12,-7,-33,x,0
CN(c1ccccc1)C1CCCCC1NS(=O)(=O)c1ccc(Cl)cc1 (configuration not stated),36*,11,-1,1
CCCCn1nnc(NC(=O)c2ccc(-c3cccc(Cl)c3)o2)n1,-19,-39,x,8.4*
CCCCCC[n+]1c(-c2ccc(Cl)cc2Cl)csc1Nc1ccccc1,3,-30,-7,9.0*
O=C(CSCc1cccc(Cl)c1)N1CCN(Cc2ccc3c(c2)OCO3)CC1,-3,-41,x,3
O=C(Nc1ccc(Cl)cc1)Nc1ccc(S(=O)(=O)Nc2ncccn2)cc1,x,x,x,5
O=C(NCC1CCCO1)C(c1cccs1)N(Cc1ccccc1)C(=O)c1ccc(-c2ccccc2)[nH]1 (configuration not stated),2,-35,-9,10*
CN(C)S(=O)(=O)N1CCN(c2ccc([N+](=O)[O-])c(NC3CC3)c2)CC1,x,x,x,8.6*
C=CCn1c(SCC(=O)c2ccc(OC)cc2)nnc1-c1cc2cccc(OC)c2o1,-9,-35,0,11*
Cc1noc(/C=C/c2ccc(-c3ccccc3Cl)o2)c1[N+](=O)[O-],-5,-37,0,8.9*
O=C(COC(=O)c1ccccc1O)Nc1ccc(S(=O)(=O)N2CCCCC2)cc1,x,x,x,2
O=C(NC(=S)N1CCN(Cc2ccc3c(c2)OCO3)CC1)c1ccc(Cl)cc1,2,-42,-5,-1
O=S(=O)(Nc1nc2cc3c(cc2nc1Cl)OCCO3)c1ccccc1,x,x,x,0
SMILES,Yeast life ext,BB579 growth dn,Phagocytosis inh,RAM network inh
CC1=CC(=O)C=C(C)C1=NOS(=O)(=O)c1ccccc1,-28,100*,4,-2
S=c1[nH]ncn1/N=C/c1ccccn1,-4,12,-2,0
Cc1cc(SCC(=O)N(C)C2CCS(=O)(=O)C2)nc2c(C)cccc12 (configuration not stated),x,x,x,0
Cc1ccc(O)c(N=Cc2cc(Cc3ccccc3)cc([N+](=O)[O-])c2O)c1,x,x,x,0
Cn1cnnc1Sc1ccc(/C=C/C(=O)c2ccc(O)cc2)cc1[N+](=O)[O-],x,x,x,8.4*
Nc1nsc2ccccc12,-8,46*,-1,0
CN1C(=O)CC(C(=O)Nc2ccccc2F)SC1=Nc1ccc2c(c1)OCO2 (configuration not stated),x,x,x,6
COc1cc2c(cc1NC(=O)c1cccc(Br)c1)CCCC2,4,-44,2,9.3*
CCOC(=O)NS(=O)(=O)c1ccc(CCNC(=O)c2cc(C)on2)cc1,7,8,-5,3
O=c1cc(C(F)(F)F)[nH]c2c(C(F)(F)F)cccc12,-1,90*,x,-2
